Tests used:
[1] = tested on: Mycobacterium tuberculosis; assay: Antimycobacterial activity against Mycobacterium bovis BCG by MABA; assay type: functional, variant bovis BCG
In short: (§1)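 Compounds in DMSO (100× highest final concentration), diluted in 7H9GC; tested at 100, 50, 10 and 1 µg/mL in triplicate, three experiments. Frozen inoculum diluted in 7H9GC. Read visually and spectrophotometrically. […], mean given. Visual MIC = lowest concentration preventing blue-to-pink change.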

[2] = tested on: Mycobacterium tuberculosis; assay: Antimycobacterial activity against Mycobacterium bovis BCG at 50 ug/mL after 24 to 48 hrs by MABA; assay type: functional; conditions: variant bovis BCG; in short: as §1
[3] = tested on: Mycobacterium tuberculosis; assay: Antimycobacterial activity against Mycobacterium bovis BCG at 1 ug/mL after 24 to 48 hrs by MABA; assay type: functional; conditions: variant bovis BCG; in short: as §1
[4] = tested on: Mycobacterium tuberculosis; assay: Antimycobacterial activity against Mycobacterium bovis BCG at 100 ug/mL after 24 to 48 hrs by MABA; assay type: functional; conditions: variant bovis BCG; in short: as §1
[5] = tested on: Mycobacterium tuberculosis; assay: Antimycobacterial activity against Mycobacterium bovis BCG at 10 ug/mL after 24 to 48 hrs by MABA; assay type: functional; conditions: variant bovis BCG; in short: as §1

Cc1cn(COCCO)c(=O)[nH]c1=O
Inhibition [1]: 0%

[N-]=[N+]=NC(CCl)c1cn(COC(CO)CO)c(=O)[nH]c1=O (stereo unspecified)
Inhibition [1]: 0%

[N-]=[N+]=NC(CBr)c1cn(COCCO)c(=O)[nH]c1=O (stereo unspecified)
inhibition at 50 µg/mL [2]: 100%

CCCCCC#Cc1cn(COCCO)c(=O)[nH]c1=O
Inhibition [1]: 0%

CO[C@H]1/C=C/O[C@@]2(C)Oc3c(C)c(O)c4c(O)c(c(/C=N/N5CCN(C)CC5)c(O)c4c3C2=O)NC(=O)/C(C)=C\C=C\[C@H](C)[C@H](O)[C@@H](C)[C@@H](O)[C@@H](C)[C@H](OC(C)=O)[C@@H]1C [RIFAMPIN]
inhibition at 1 µg/mL [3]: 100%

O=c1[nH]c(=O)n(COCCO)cc1Br
Inhibition [1]: 0%

O=c1[nH]c(=O)n(COC(CO)CO)cc1I [IODACYCLUR]
Inhibition [1]: 0%

Nc1cn(COCCO)c(=O)[nH]c1=O
inhibition at 50 µg/mL [2]: 50% | inhibition at 100 µg/mL [4]: 50%

CCCCCCCCC#Cc1cn(COC(CO)CO)c(=O)[nH]c1=O
inhibition at 10 µg/mL [5]: 60% | inhibition at 50 µg/mL [2]: 100% | inhibition at 100 µg/mL [4]: 100%

[N-]=[N+]=NC(CCl)c1cn(COCCO)c(=O)[nH]c1=O (stereo unspecified)
inhibition at 10 µg/mL [5]: 50% | inhibition at 50 µg/mL [2]: 100% | inhibition at 100 µg/mL [4]: 100%

CCc1cn(COCCO)c(=O)[nH]c1=O
Inhibition [1]: 0%

CCCCCCCCCCC#Cc1cn(COC(CO)CO)c(=O)[nH]c1=O
inhibition at 1 µg/mL [3]: 50% | inhibition at 10 µg/mL [5]: 80% | inhibition at 50 µg/mL [2]: 100% | inhibition at 100 µg/mL [4]: 100%

C=Cc1cn(COCCO)c(=O)[nH]c1=O
Inhibition [1]: 0%

O=c1[nH]c(=O)n(COCCO)cc1I
Inhibition [1]: 0%

CCCCCCCCCCC#Cc1cn(COCCO)c(=O)n(C#CCCCCCCCCCC)c1=O
Inhibition [1]: 0%

O=c1[nH]c(=O)n(COCCO)cc1F
Inhibition [1]: 0%

O=c1ccn(COCCO)c(=O)[nH]1
Inhibition [1]: 0%

C=Cc1cn(COC(CO)CO)c(=O)[nH]c1=O
Inhibition [1]: 0%

O=c1[nH]c(=O)n(COCCO)cc1Cl
Inhibition [1]: 0%

C=C(N=[N+]=[N-])c1cn(COC(CO)CO)c(=O)[nH]c1=O
Inhibition [1]: 0%

[N-]=[N+]=NC(CBr)c1cn(COC(CO)CO)c(=O)[nH]c1=O (stereo unspecified)
Inhibition [1]: 0%

O=c1[nH]c(=O)n(COCCO)cc1[N+](=O)[O-]
Inhibition [1]: 0%

[N-]=[N+]=NC(CI)c1cn(COCCO)c(=O)[nH]c1=O (stereo unspecified)
inhibition at 50 µg/mL [2]: 50% | inhibition at 100 µg/mL [4]: 50%

C=C(N=[N+]=[N-])c1cn(COCCO)c(=O)[nH]c1=O
inhibition at 10 µg/mL [5]: 50% | inhibition at 50 µg/mL [2]: 50% | inhibition at 100 µg/mL [4]: 50%

[N-]=[N+]=NC(CI)c1cn(COC(CO)CO)c(=O)[nH]c1=O (stereo unspecified)
Inhibition [1]: 0%

— ChEMBL document CHEMBL1146361, “Studies on acyclic pyrimidines as inhibitors of mycobacteria” (Bioorg Med Chem, 2007)
